Experiments:
Type in all cases: functional
Bacillus cereus [1] = assay: Antibacterial activity against Bacillus cereus CIP 6624 after 18 hrs by agar dilution method; conditions: CIP 6624, 18 h
Method in brief: (§1)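 Agar-dilution MIC against Gram-positive strains. Compounds in DMSO, geometric dilutions giving final 100−0.75 mg/L in Mueller Hinton agar. Strains grown 18 h at 37 °C in trypticase soy broth, diluted in sterile water, spotted by Steers inoculator (about 1000 UFC/spot). Plates incubated 18 h at 37 °C; DMSO blank; ofloxacin positive control. MIC = lowest concentration with no visible growth.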

Bacillus cereus [2] = assay: Antibacterial activity against Bacillus cereus N190 after 18 hrs by agar dilution method; conditions: N190, 18 h; method in brief: as §1
Bacillus cereus [3] = assay: Antibacterial activity against Bacillus cereus N258 after 18 hrs by agar dilution method; conditions: N258, 18 h; method in brief: as §1
Bacillus cereus [4] = assay: Antibacterial activity against Bacillus cereus N349 after 18 hrs by agar dilution method; conditions: N349, 18 h; method in brief: as §1
Bacillus spizizenii = assay: Antibacterial activity against Bacillus subtilis ATCC 6633 after 18 hrs by agar dilution method; conditions: ATCC 6633, 18 h; method in brief: as §1
Corynebacterium striatum = assay: Antibacterial activity against Corynebacterium striatum N840 after 18 hrs by agar dilution method; conditions: N840, 18 h; method in brief: as §1
Enterococcus avium = assay: Antibacterial activity against Enterococcus avium CIP 104053 after 18 hrs by agar dilution method; conditions: CIP 104053, 18 h; method in brief: as §1
[5] = tested on: Enterococcus casseliflavus; assay: Antibacterial activity against Enterococcus casseliflavus N487 after 18 hrs by agar dilution method; conditions: N487, 18 h; method in brief: as §1
[6] = tested on: Enterococcus casseliflavus; assay: Antibacterial activity against Enterococcus casseliflavus CIP 103018 after 18 hrs by agar dilution method; conditions: CIP 103018, 18 h; method in brief: as §1
Enterococcus durans = assay: Antibacterial activity against Enterococcus durans CIP 104999 after 18 hrs by agar dilution method; conditions: CIP 104999, 18 h; method in brief: as §1
Enterococcus faecalis [7] = assay: Antibacterial activity against Enterococcus faecalis CIP 103214 after 18 hrs by agar dilution method; conditions: CIP 103214, 18 h; method in brief: as §1
Enterococcus faecalis [8] = assay: Antibacterial activity against Enterococcus faecalis CIP 104676 after 18 hrs by agar dilution method; conditions: CIP 104676, 18 h; method in brief: as §1
Enterococcus faecalis [9] = assay: Antibacterial activity against Enterococcus faecalis N491 after 18 hrs by agar dilution method; conditions: N491, 18 h; method in brief: as §1
Enterococcus faecalis [10] = assay: Antibacterial activity against Enterococcus faecalis N518 after 18 hrs by agar dilution method; conditions: N518, 18 h; method in brief: as §1
Enterococcus faecalis [11] = assay: Antibacterial activity against Enterococcus faecalis N520 after 18 hrs by agar dilution method; conditions: N520, 18 h; method in brief: as §1
Enterococcus faecium [12] = assay: Antibacterial activity against Enterococcus faecium CIP 103014 after 18 hrs by agar dilution method; conditions: CIP 103014, 18 h; method in brief: as §1
Enterococcus faecium [13] = assay: Antibacterial activity against Enterococcus faecium CIP 107387 after 18 hrs by agar dilution method; conditions: CIP 107387, 18 h; method in brief: as §1
Enterococcus faecium [14] = assay: Antibacterial activity against Enterococcus faecium N490 after 18 hrs by agar dilution method; conditions: N490, 18 h; method in brief: as §1
Enterococcus faecium [15] = assay: Antibacterial activity against Enterococcus faecium N507 after 18 hrs by agar dilution method; conditions: N507, 18 h; method in brief: as §1
Enterococcus faecium [16] = assay: Antibacterial activity against Enterococcus faecium N733 after 18 hrs by agar dilution method; conditions: N733, 18 h; method in brief: as §1
Enterococcus faecium [17] = assay: Antibacterial activity against Enterococcus faecium N823 after 18 hrs by agar dilution method; conditions: N823, 18 h; method in brief: as §1
Enterococcus gallinarum [18] = assay: Antibacterial activity against Enterococcus gallinarum CIP 105985 after 18 hrs by agar dilution method; conditions: CIP 105985, 18 h; method in brief: as §1
Enterococcus gallinarum [19] = assay: Antibacterial activity against Enterococcus gallinarum N489 after 18 hrs by agar dilution method; conditions: N489, 18 h; method in brief: as §1
Enterococcus gallinarum [20] = assay: Antibacterial activity against Enterococcus gallinarum N492 after 18 hrs by agar dilution method; conditions: N492, 18 h; method in brief: as §1
Enterococcus hirae = assay: Antibacterial activity against Enterococcus hirae CIP 5855 after 18 hrs by agar dilution method; conditions: CIP 5855, 18 h; method in brief: as §1
Listeria innocua = assay: Antibacterial activity against Listeria innocua E044 after 18 hrs by agar dilution method; conditions: E044, 18 h; method in brief: as §1
Listeria monocytogenes [21] = assay: Antibacterial activity against Listeria monocytogenes CIP 103575 after 18 hrs by agar dilution method; conditions: CIP 103575, 18 h; method in brief: as §1
Listeria monocytogenes [22] = assay: Antibacterial activity against Listeria monocytogenes N783 after 18 hrs by agar dilution method; conditions: N783, 18 h; method in brief: as §1
Listeria monocytogenes [23] = assay: Antibacterial activity against Listeria monocytogenes N836 after 18 hrs by agar dilution method; conditions: N836, 18 h; method in brief: as §1
Listeria monocytogenes [24] = assay: Antibacterial activity against Listeria monocytogenes N851 after 18 hrs by agar dilution method; conditions: N851, 18 h; method in brief: as §1
Staphylococcus aureus [25] = assay: Antibacterial activity against Staphylococcus aureus ATCC 25923 after 18 hrs by agar dilution method; conditions: ATCC 25923, 18 h; method in brief: as §1
Staphylococcus aureus [26] = assay: Antibacterial activity against Staphylococcus aureus ATCC 9144 oxford after 18 hrs by agar dilution method; method in brief: as §1
Staphylococcus aureus [27] = assay: Antibacterial activity against Staphylococcus aureus CIP 483 after 18 hrs by agar dilution method; conditions: CIP 483, 18 h; method in brief: as §1
Staphylococcus aureus [28] = assay: Antibacterial activity against Staphylococcus aureus CIP 53154 after 18 hrs by agar dilution method; conditions: CIP 53154, 18 h; method in brief: as §1
Staphylococcus aureus [29] = assay: Antibacterial activity against Staphylococcus aureus CIP 53156 after 18 hrs by agar dilution method; conditions: CIP 53156, 18 h; method in brief: as §1
Staphylococcus aureus [30] = assay: Antibacterial activity against Staphylococcus aureus CIP 5710 after 18 hrs by agar dilution method; conditions: CIP 5710, 18 h; method in brief: as §1
Staphylococcus aureus [31] = assay: Antibacterial activity against Staphylococcus aureus CIP 7625 after 18 hrs by agar dilution method; conditions: CIP 7625, 18 h; method in brief: as §1
Staphylococcus aureus [32] = assay: Antibacterial activity against Staphylococcus aureus CRBIP 2121 after 18 hrs by agar dilution method; conditions: CRBIP 2121, 18 h; method in brief: as §1
[33] = tested on: Staphylococcus epidermidis; assay: Antibacterial activity against Staphylococcus epidermidis CIP 53124 after 18 hrs by agar dilution method; conditions: CIP 53124, 18 h; method in brief: as §1
[34] = tested on: Staphylococcus haemolyticus; assay: Antibacterial activity against Staphylococcus haemolyticus CIP 8156 after 18 hrs by agar dilution method; conditions: CIP 8156, 18 h; method in brief: as §1
[35] = tested on: Staphylococcus intermedius; assay: Antibacterial activity against Staphylococcus intermedius N987 after 18 hrs by agar dilution method; conditions: N987, 18 h; method in brief: as §1
[36] = tested on: Staphylococcus lugdunensis; assay: Antibacterial activity against Staphylococcus lugdunensis ATCC 43809 after 18 hrs by agar dilution method; conditions: ATCC 43809, 18 h; method in brief: as §1
[37] = tested on: Staphylococcus saprophyticus; assay: Antibacterial activity against Staphylococcus saprophyticus CIP 76125 after 18 hrs by agar dilution method; conditions: CIP 76125, 18 h; method in brief: as §1
[38] = tested on: Staphylococcus saprophyticus; assay: Antibacterial activity against Staphylococcus saprophyticus E260 after 18 hrs by agar dilution method; conditions: E260, 18 h; method in brief: as §1
Mammaliicoccus sciuri = assay: Antibacterial activity against Staphylococcus sciuri N993 after 18 hrs by agar dilution method; conditions: N993, 18 h; method in brief: as §1
Streptococcus agalactiae = assay: Antibacterial activity against Streptococcus agalactiae CIP 103227 after 18 hrs by agar dilution method; conditions: ATCC 13813, 18 h; method in brief: as §1
MRC5 [39] = assay: Cytotoxicity against human MRC5 cells assessed as growth inhibition at 10^-5 M after 72 hrs by MTS assay relative to control; conditions: MRC5, 72 h, read-out: GI
Method in brief: (§2)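 Cells from ATCC; HCT-116 grown in RPMI 1640 and MRC5 in DMEM, each with 10% FCS and 1% glutamine, 37 °C, 5% CO2. Seeded at 2.5 × 10^3 cells/well, cultured 24 h, then exposed to compounds at 1 and 10 μM final for 72 h. MTS read-out, absorbance 490 nm; percent index from treated/control OD490 × 100, three experiments.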

MRC5 [40] = assay: Cytotoxicity against human MRC5 cells assessed as growth inhibition at 10^-6 M after 72 hrs by MTS assay relative to control; conditions: MRC5, 72 h, read-out: GI; method in brief: as §2
HCT-116 [41] = assay: Cytotoxicity against human HCT116 cells assessed as growth inhibition at 10^-5 M after 72 hrs by MTS assay relative to control; conditions: HCT-116, 72 h, read-out: GI; method in brief: as §2
HCT-116 [42] = assay: Cytotoxicity against human HCT116 cells assessed as growth inhibition at 10^-6 M after 72 hrs by MTS assay relative to control; conditions: HCT-116, 72 h, read-out: GI; method in brief: as §2

C=C(CC(=O)O)C(=O)C[C@H]1C(=C)CC[C@H]2C(C)(C)CCC[C@]12C
0%: inhibition of growth at 1 µM (HCT-116 [42])
25%: inhibition of growth at 10 µM (MRC5 [39])
100 µM: MIC (Bacillus spizizenii) | MIC (Staphylococcus aureus [30]) | MIC (Staphylococcus aureus [32]) | MIC [35] | MIC (Streptococcus agalactiae)
50 µM: MIC (Bacillus cereus [1]) | MIC (Bacillus cereus [3]) | MIC (Bacillus cereus [4])
158 µM: MIC (Corynebacterium striatum) | MIC (Enterococcus faecium [14]) | MIC (Enterococcus gallinarum [19]) | MIC (Listeria innocua) | MIC (Listeria monocytogenes [21]) | MIC (Listeria monocytogenes [22]) | MIC (Listeria monocytogenes [24]) | MIC (Staphylococcus aureus [25]) | MIC (Staphylococcus aureus [26]) | MIC (Staphylococcus aureus [27]) | MIC (Staphylococcus aureus [28]) | MIC (Staphylococcus aureus [29]) | MIC (Staphylococcus aureus [31]) | MIC [33] | MIC [34] | MIC [36] | MIC [37] | MIC [38] | MIC (Mammaliicoccus sciuri)
46%: inhibition of growth at 10 µM (HCT-116 [41])
> 158 µM: MIC (Enterococcus avium) | MIC [5] | MIC [6] | MIC (Enterococcus durans) | MIC (Enterococcus faecalis [7]) | MIC (Enterococcus faecalis [8]) | MIC (Enterococcus faecalis [9]) | MIC (Enterococcus faecalis [10]) | MIC (Enterococcus faecalis [11]) | MIC (Enterococcus faecium [12]) | MIC (Enterococcus faecium [13]) | MIC (Enterococcus faecium [15]) | MIC (Enterococcus faecium [16]) | MIC (Enterococcus faecium [17]) | MIC (Enterococcus gallinarum [18]) | MIC (Enterococcus gallinarum [20]) | MIC (Enterococcus hirae) | MIC (Listeria monocytogenes [23])
22%: inhibition of growth at 1 µM (MRC5 [40])
25 µM: MIC (Bacillus cereus [2])
